FLuc inhib CS: firefly luciferase enzyme inhibitors, primary screen, artefact control for luciferase-based inhibitor screens, biochemical, luminescence, ATPLite | Luciferin 4-monooxygenase (Photinus pyralis), P08659 | 10 min | inhibition, % at 10 µM | actives 1.5% (n = 200,000) | AID 1006, 2008;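 active means inhibition above about 50% when tested at 10 µM, limit read from the data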
Target sequence (P08659 whole entry, looked up): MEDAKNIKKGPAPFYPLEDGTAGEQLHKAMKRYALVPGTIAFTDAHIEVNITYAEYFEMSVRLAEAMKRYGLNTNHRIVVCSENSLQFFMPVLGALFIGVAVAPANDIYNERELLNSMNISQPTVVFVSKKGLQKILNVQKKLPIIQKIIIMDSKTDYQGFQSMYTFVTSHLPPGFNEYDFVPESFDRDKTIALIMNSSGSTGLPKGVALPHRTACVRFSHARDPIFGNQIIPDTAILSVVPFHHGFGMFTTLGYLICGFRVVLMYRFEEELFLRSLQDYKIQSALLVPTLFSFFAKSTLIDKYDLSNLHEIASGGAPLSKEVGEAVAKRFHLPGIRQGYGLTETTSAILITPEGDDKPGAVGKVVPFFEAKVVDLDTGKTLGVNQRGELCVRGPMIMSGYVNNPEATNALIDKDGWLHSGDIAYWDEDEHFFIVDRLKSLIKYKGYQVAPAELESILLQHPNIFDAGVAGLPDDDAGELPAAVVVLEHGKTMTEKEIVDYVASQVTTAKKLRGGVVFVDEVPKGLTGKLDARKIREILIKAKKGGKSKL
C8 TRAIL sens: viability loss with TRAIL in NB7+C8 cells, primary screen, TRAIL sensitizer project, cell-based, ATPlite luminescence; inhibition (viability loss, TRAIL sensitization), % at 10 µM; actives 1% (n = 360,000);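 active means compounds causing at least 50% loss of cell viability in the single-dose screen, relative to plate controls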
FLuc act counter: FLuc activators, initial screening, artefact control for FLuc-dependent activation tests, biochemical, ATPlite luminescence | 200,000 tested, under 10 active | activation factor at 10 µM | ATPlite luciferase biochemical, 10 min; 0 = ATP-free wells, 1 = DMSO control | Luciferin 4-monooxygenase (Photinus pyralis), P08659;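 active means luciferase activation factor, scaled between plate controls, of at least 2 with compound at 10 µM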
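System: luciferase plus luciferin reagent, cell-free; medium: PBS as buffer for the ATP substrate; dosing: test compounds dosed from 2 mM stocks in 100% DMSO; timing: 10 min post-reagent at room temperature; measured by: luminescence measurement of luciferase light output; evaluation: luciferase activation, seen as luminescence increase over controls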
HSP90 inh: HSP90 inhibitors, primary screen, cell lysate, luminescence; actives 0.91% (n = 290,000); Rabbit reticulocyte lysate, luciferase refolding luminescence, 3 h; Heat shock protein HSP 90 (rabbit reticulocyte lysate; luciferase refolding); inhibition, % at 5.6 µM;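 active means inhibition above the screen-wide mean plus 3 SD, computed separately per campaign, cut at about 16% in these data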;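 further: inhibitors lower the luminescence because luciferase stays unfolded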
PPC-1+TRAIL kill: compounds killing PPC-1 cancer cells with TRAIL present, primary screen, TRAIL potentiator project, ATPLite luminescence, uHTS; PPC-1 cells + TRAIL, ATPLite viability luminescence; cell killing (% activity), % at 4 µM or 5 µM; actives 0.41% (n = 220,000); AID 1443, 2008;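 active means cell killing above 50% in the first pass at 4 µM, then a duplicate retest at 5 µM averaging 50% or more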
HSP90 inh confirm: HSP90 inhibitors, confirmation, cell lysate, luminescence | inhibition, % at 5.9 µM | shares compounds with HSP90 inh | AID 1846, 2009 | rabbit reticulocyte lysate, luciferase refolding luminescence, 3 h | actives 64% (n = 2,300); in the data active means inhibition above about 18%
luciferase ctr: firefly luciferase inhibitors, HSP90 counter-screen, confirmation, artefact control for HSP90 inhibitor project, biochemical, luminescence, triplicate. actives 48% (n = 2,300). AID 1847, 2009. shares compounds with HSP90 inh. purified native firefly luciferase. inhibition, % at 5.9 µM;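 active means inhibition above the mean inhibition of all tested sample wells plus 3 SD, cut at about 10% in these data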
Numbers stand for hits; 0 = inactive; - = not tested or not shown. Most compounds without a hit are left out; they make up all but 2% or so of the library.

SMILES	FLuc inhib CS	C8 TRAIL sens	FLuc act counter	HSP90 inh	PPC-1+TRAIL kill	HSP90 inh confirm	luciferase ctr
COc1ccc(C(=O)Cn2c(C)nc([N+](=O)[O-])c2Br)cc1	-	0	-	22	0	0	0
CNC(=S)N/N=C/c1ccc(-c2ccc(C(=O)O)cc2)o1	-	0	-	34	0	37	0
O=C(NCc1ccccc1)c1c[nH]c2ccc(S(=O)(=O)Nc3ccc4c(c3)OCCO4)cc2c1=O	0	0	0	0	0	-	-
O=C(Nc1ccc(Br)cc1F)c1ccc2c(c1)OCCO2	-	54	-	55	-	50	41
COc1ccc2cc(/C=N/O)c(Cl)nc2c1	0	0	0	0	0	-	-
O=C(COc1ccc2ccccc2c1)NC1=NCCS1	0	0	0	0	0	-	-
CCOc1ccc(C(=O)Nc2cccc(C(=O)O)c2C)cc1Cl	0	0	0	88	0	92	68
Cc1[nH]c2ccccc2c1C(C#N)(C#N)C1C(=O)c2ccccc2C1=O	-	0	-	77	0	79	0
Cc1[nH][nH]c(=O)c1C(c1ccc(-c2ccc(Cl)c(Cl)c2)o1)c1c(C)[nH][nH]c1=O	0	0	0	18	0	0	0
CC1(C)CC(=O)C=C(c2ccc(COC(=O)C3CC3)cc2)C1=O	-	0	-	-	-	-	-
O=C(Nc1ccccc1)c1ccc(-c2ccccc2)s1	0	0	0	0	0	-	-
Cc1cc(C(=O)COC(=O)c2ccc(O)cc2)c(C)n1Cc1ccco1	0	0	0	0	0	-	-
Cc1ccc(S(=O)(=O)/N=C2\C=C(Nc3cccc(C(=O)O)c3)C(=O)c3ccccc32)c(C)c1	-	0	-	92	-	90	0
CC(=O)Nc1ccc(-c2ccnc3c2CC(C(=O)NCCC(F)(F)F)O3)cc1 (centres undefined)	-	0	-	-	-	-	-
Cc1nc(N/N=C/c2ccccn2)sc1C	94	-	0	80	70	90	86
COC(=O)[C@H](NC(=O)c1cc([C@@H](NC(=O)OC(C)(C)C)C(C)C)sc1N)C(C)C	-	0	-	-	-	-	-
COc1ccc2[nH]c(C(=O)Nc3cccc(C)n3)cc2c1	-	55	-	23	0	30	19
COc1ccccc1NC(=O)CSc1nnc(-c2ccoc2C)n1C	-	0	-	0	-	-	-
O=C(N/N=C/c1cccc(OCC(=O)N2CCCC2)c1)C(=O)Nc1ccccc1F	0	0	0	0	0	-	-
Cc1nc(NC(=O)c2ccc(OCC(C)C)cc2)sc1Cc1ccc2c(c1)OCO2	0	0	0	32	0	0	0
O=C(O)COn1c(-c2ccc(Cl)cc2)nc2ccc(Cl)cc21	0	0	0	0	0	-	-
CCCCOc1ccc(S(=O)(=O)NC(=O)C2(C)CCN2C(=O)c2c(C)noc2C)cc1 (centres undefined)	-	0	-	-	-	-	-
Cc1cc(C(=O)COC(=O)c2ccccc2NCCO)c(C)n1CC1CCCO1 (centres undefined)	-	0	-	53	-	23	0
Oc1ccccc1C1NN=C(c2ccccc2)S1 (centres undefined)	-	70.3	-	24.5	-	32.8	18.0
NC(=S)N/N=C/c1ccc(C23CC4CC(CC(C4)C2)C3)cc1	-	-	-	24	-	0	0
SMILES	FLuc inhib CS	C8 TRAIL sens	FLuc act counter	HSP90 inh	PPC-1+TRAIL kill	HSP90 inh confirm	luciferase ctr
COc1ccc(/C=N/NC(=O)CNC(=O)c2ccc3c(c2)OCCO3)c(C(=O)O)c1OC	-	0	-	0	-	-	-
CC1CCc2nc(NC(=O)CSc3nc4ccccc4o3)sc2C1 (centres undefined)	0	0	0	46.0	0	50.8	48.9
Cc1nc(C)c(C(=O)Nc2ncc([N+](=O)[O-])s2)o1	0	0	0	47	0	66	41
COc1ccc2c(c1)Cc1sc(NC(=O)c3cccnc3)nc1-2	0	0	0	0	0	-	-
O=C(O)c1ccc(Nc2nc3c(s2)CCCC3)cc1	0	0	0	67	0	91	80
N#CCC(=O)Nc1ccc(C(=O)OCC(=O)c2ccc3c(c2)OCCO3)cc1	0	0	0	20.4	0	31.5	0
Cc1c(/C(O)=C2/C(=O)C(=O)N(Cc3cccnc3)C2c2ccccn2)cnn1-c1ccccc1 (centres undefined)	0	0	0	75.4	0	23.9	30.1
CCCc1cc(=O)oc2cc(OCc3ccc(C(=O)O)cc3)ccc12	-	0	-	22	-	0	0
CCOc1ccccc1N(CC(=O)N1CCCC1)S(C)(=O)=O	-	0	-	0	-	-	-
CCc1cc(C(=O)Nc2ncccc2O)sc1C	-	0	-	43	-	53	43
Cc1c(/C(O)=C2/C(=O)C(=O)N(Cc3cccnc3)C2c2cccs2)cnn1-c1ccccc1 (centres undefined)	0	0	0	55.0	0	55.5	52.7
CC1CCN(C(=O)CCS(=O)(=O)c2cc3c(cc2Cl)NC(=O)CO3)CC1	-	0	-	0	-	-	-
Cc1cc(C(=O)Cn2nc(C(=O)O)c3ccccc3c2=O)c(C)n1-c1cccc(C(F)(F)F)c1	-	0	-	0	0	-	-
COc1cc(OC)cc(C(=O)c2c(C)c(C#N)c3ccccn23)c1	-	0	-	0	-	-	-
CCOc1cc(CNS(=O)(=O)c2ccc3c(c2)CC(=O)N3C)cc(OCC)c1OCC	-	0	-	0	-	-	-
COc1ccc(OC)c(-c2cc(C(=O)N/N=C(\C)c3cccnc3)c3ccccc3n2)c1	-	0	-	0	-	-	-
CCCCCCCCc1nnc(NC(=O)c2ccco2)s1	0	0	0	25	0	0	0
CN(C)c1ccc(N=Nc2nc3ccccc3n2C)cc1	-	95.0	-	21.5	0	19.4	92.9
COc1cc(SC)ccc1C(=O)Nc1ccon1	0	0	0	0	0	-	-
CCc1c(C)[nH]c(C(=O)OCc2ccccc2)c1C	0	0	0	24	0	0	0
N#Cc1ccc(C(=O)Nc2nc3ccccc3[nH]2)cc1	-	0	-	0	-	-	-
CN(C)C(=O)c1cccc(-c2cnc3c(NC=O)cc(-c4ccccc4F)cn23)c1	-	0	-	-	-	-	-
Nc1c(-c2ccccc2)cnn1-c1ccc(C(=O)O)cc1	0	0	0	25	0	42	0
Nc1ccc2oc(-c3cccs3)nc2c1	0	0	0	0	0	-	-
O=C(CCN1C(=O)c2ccccc2C1=O)NCc1ccccc1	-	0	-	41	-	0	0
SMILES	FLuc inhib CS	C8 TRAIL sens	FLuc act counter	HSP90 inh	PPC-1+TRAIL kill	HSP90 inh confirm	luciferase ctr
COc1ccc(C(=O)NCCn2ccc3ccccc32)c(OC)c1	0	0	0	38	0	0	0
CCn1nnc2cc(C(=O)NCCc3ccccc3F)ccc21	-	0	-	43	-	59	39
C[n+]1ccccc1/C=C1\Sc2ccccc2N1CCO	-	0	-	17.5	-	0	0
CCNC(=S)N/N=C/c1ccc(C(=O)O)cc1	0	0	0	0	0	-	-
COc1cc(/C=C2/CC/C(=C/c3ccc(O)c(OC)c3)C2=O)ccc1O	-	0	-	0	0	-	-
CCOc1cc(Cl)c(S(=O)(=O)NCCCN2CCOCC2)cc1Cl	-	0	-	0	-	-	-

Bioassay records: PubChem, several laboratories
